From ChEMBL document CHEMBL3763145, “Niizalactams A-C, Multicyclic Macrolactams Isolated from Combined Culture of Streptomyces with Mycolic Acid-Containing Bacterium” (J Nat Prod, 2015)
Calls of active or inactive are those of the source.

Columns and labels:
[1] = test system: Candida albicans; assay: Antimicrobial activity against Candida albicans at 1.25 to 10 ug/disc after 1 to 2 days by disc diffusion method; assay type: functional, organism-based
Method in brief: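 Candida albicans precultured in LB broth; 1 mL broth seeded directly into 20 mL agar of 4.0% glucose, 1.0% peptone, pH 5.7. 6 mm paper disks at 10, 5, 2.5, 1.25 μg/disk; plates held at 37 °C for 1 to 2 days and scored for inhibition rings.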

[2] = test system: P388; assay: Cytotoxicity against mouse P388 cells assessed as reduction in cell viability at 0.78 to 100 uM after 4 days by MTT assay; assay type: functional, cell-based
Method in brief: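 P388 cells kept in RPMI 1640 with 10% FBS and penicillin/streptomycin, 37 °C, 5% CO2. Compounds added from DMSO or methanol solutions to 1 × 10^5 cells/mL suspension at final 100 to 0.78 μM (twofold series); 4 days exposure. MTT (1 mg/mL) added 4 h, pellet dissolved in DMSO, absorbance read at 570 nm.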

[3] = test system: Saccharomyces cerevisiae; assay: Antimicrobial activity against Saccharomyces cerevisiae at 1.25 to 10 ug/disc after 1 to 2 days by disc diffusion method; assay type: functional, organism-based
Method in brief: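 Saccharomyces cerevisiae precultured in LB broth; 1 mL added to 20 mL agar (5.0% glucose, 0.5% peptone, 0.2% yeast extract, 0.4% K2HPO4, 0.2% KH2PO4, 0.02% MgSO4·7H2O, pH 5.6). Disks (6 mm) at 10, 5, 2.5, 1.25 μg/disk; 37 °C, 1 to 2 days; inhibition rings checked.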

[4] = test system: Bacillus subtilis; assay: Antimicrobial activity against Bacillus subtilis at 1.25 to 10 ug/disc after 1 to 2 days by disc diffusion method; assay type: functional, organism-based
Method in brief: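 Bacillus subtilis precultured in LB broth; 1 mL broth added directly to 20 mL LB agar. Paper disks (6 mm) loaded at 10, 5, 2.5 and 1.25 μg/disk placed on plates; incubation at 37 °C for 1 to 2 days; read-out was presence of inhibition rings around disks.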

Measured: Activity

CC1=C\C=C\[C@H]2[C@H](O)[C@@H](C)CN2C(=O)CC(=O)/C=C/C(C)=C/C=C/C[C@H](O)[C@H](O)C(=O)/C=C\C=C\1
inactive: all assays above

CC1=C\[C@H]2[C@@H]3[C@@H](O)[C@H](O)[C@H](O)C(=O)[C@@H]3C=C[C@@H]2/C(C)=C/C=C/C=C/[C@@H](C)CNC(=O)CC(=O)\C=C\1
inactive: all assays above

CC1=C\C=C\[C@H]2[C@H](O)[C@@H](C)CN2C(=O)CC(=O)/C=C/C(C)=C/C=C/[C@@H](O)[C@H](O)[C@H](O)C(=O)/C=C\C=C\1
inactive: all assays above
